Measured values reported in ChEMBL document CHEMBL1140117, “Structure-activity relationship studies for the peptide portion of the bladder epithelial cell antiproliferative factor from interstitial cystitis patients” (2008).
Residues, ends and D or L forms follow the SMILES beside them. *: point of attachment. X1 = CC(=O)N[C@@H]1[C@@H](O[C@@H]2O[C@H](CO)[C@H](O)[C@H](O)[C@H]2O)[C@@H](O)[C@@H](CO)O[C@@H]1*

Experiment: Antiproliferative activity against human bladder epithelial cells assessed as inhibition of [3H]thymidine incorporation after 48 hrs relative to as-APF
Format: functional, Epithelial cell
Design: scale not given: the % may be the effect or the level left
How it was run: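 Primary normal human bladder epithelial cells, explanted from cystoscopy biopsies, plated at 1.5 × 10⁴ cells/well in MEM with 10% heat-inactivated FBS. Congeners dissolved in acetonitrile/water (1:1), added in serum-free MEM in 10-fold dilutions up to the 25 µM assay cutoff. Incubated 48 h at 37 °C, 5% CO₂. ³H-thymidine uptake counted on filters. Activity expressed relative to the standard control run on each plate. Triplicates, at least two runs, ANOVA.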

## CC(=O)N[C@H]1[C@@H](O[C@H](C)[C@H](NC(=O)[C@@H](N)Cc2ccc(O)cc2)C(=O)N[C@H](C(=O)N2CCC[C@H]2C(=O)N[C@@H](C)C(=O)N[C@@H](C)C(=O)N[C@H](C(=O)N[C@H](C(=O)N[C@H](C(=O)N[C@@H](C)C(=O)O)C(C)C)C(C)C)C(C)C)C(C)C)O[C@H](CO)[C@H](O)[C@@H]1O[C@@H]1O[C@H](CO)[C@H](O)[C@H](O)[C@H]1O (H-YT(X1)VPAAVVVA-OH)
  Activity: 1%
